Apaf-1 inh – inhibitors of human Apaf-1 apoptosome, primary screen, biochemical, DEVD-Rh110 fluorescence, uHTS; reconstituted apoptosome caspase-3 activity; inhibition, % at 20 µM; 0.71% of 330,000 active; AID 489030, 2010; active means inhibition of at least 40% at 20 µM;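 further: plate controls were DMSO wells for no effect and DEVD-CHO caspase inhibitor wells for full effect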
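System: reconstituted apoptosome with Apaf-1, cytochrome c, caspase-9, procaspase-3, dATP; Signal: Rh110 fluorescence intensity; Schedule: 30 min compound preincubation, 50 min activation, room temperature; Reagent: cytochrome c trigger plus (Z-DEVD)2-Rh110 caspase-3 substrate.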
UCH37 DUB inh – inhibitors of human UCH37 deubiquitinase, primary screen, biochemical, Ub-AMC cleavage, fluorescence; inhibition, % (no concentration beside the values); AID 588478, 2011; purified proteasome/UCH37; 0.33% of 330,000 active; Ubiquitin carboxyl-terminal hydrolase isozyme L5 (Homo sapiens), Q9Y5K5;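 active means mean inhibition over replicate wells above about 20%, limit read from the data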;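 further: 0% = compound-free wells with enzyme and 100% = wells lacking proteasome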
Target sequence (Q9Y5K5 whole entry, looked up): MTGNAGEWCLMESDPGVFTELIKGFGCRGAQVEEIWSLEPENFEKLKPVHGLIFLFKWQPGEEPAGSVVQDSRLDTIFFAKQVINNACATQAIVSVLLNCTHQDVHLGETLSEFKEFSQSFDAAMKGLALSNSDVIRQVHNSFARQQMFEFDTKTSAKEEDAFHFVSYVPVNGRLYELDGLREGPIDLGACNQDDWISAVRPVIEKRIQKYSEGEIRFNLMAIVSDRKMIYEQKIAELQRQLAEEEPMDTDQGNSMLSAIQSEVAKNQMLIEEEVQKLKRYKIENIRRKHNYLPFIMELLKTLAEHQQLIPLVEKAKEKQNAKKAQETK
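Material: human UCH37 enzyme supplied as purified proteasome complex / Amount: 0.15 nM proteasome as dispensed / Buffer or medium: pH 7.4 Tris-HCl (50 mM) with ovalbumin, ATP-MgCl2, DTT / Times: preincubation 30 min, reaction 25 min, room temperature / Technique: AMC fluorescence from Ub-AMC cleavage, excitation 355 nm, emission 460 nm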
MEKK2 mut-MEK5 – MEK5 binding signal on mutant MEKK2 PB1, primary screen, biochemical, multiplex bead flow cytometry, Alexa488-MEK5; percent response, % at 10 µM; 0.35% of 290,000 active; Alexa488-MEK5 binding to MEKK2 mutant; AID 1530, 2009; in the data active means percent response above about 24%, passing the limit was not always enough
MEKK3 PB1 HTS – modulators of MEKK3-MEK5 PB1 binding, primary screen, biochemical, wildtype MEKK3, multiplex bead flow cytometry, Alexa488-MEK5; bead-based flow cytometry, Alexa488-MEK5 binding to MEKK3; actives lie on both sides; 0 = blocked by unlabeled MEK5, 100 = vehicle; binding response (% of control), % at 10 µM; Mitogen-activated protein kinase kinase kinase 3 (Homo sapiens), Q99759; 1.4% of 290,000 active;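 active means binding response more than 3 SD above or below the average of its plate-row segment, actives on both sides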;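 further: Alexa488 bead fluorescence after subtracting the streptavidin-only scavenger bead signal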
MEKK2wt PB1 HTS – modulators of MEK5 binding to wildtype MEKK2, primary screen, biochemical, multiplex bead flow cytometry, Alexa488-MEK5; AID 1531, 2009; Alexa488-MEK5 binding to MEKK2 WT; actives lie on both sides; Mitogen-activated protein kinase kinase kinase 2 (Homo sapiens), Q9Y2U5; binding response (% of control), % at 10 µM; 1.1% of 290,000 active; in the data active means binding response below about 67% or above about 130%
UBC13 inh – UBC13 polyubiquitin chain formation inhibitors, primary screen, biochemical, TR-FRET, uHTS; Ubiquitin-conjugating enzyme E2 N (Homo sapiens), P61088; inhibition, % at 20 µM; 0.47% of 330,000 active; AID 485273, 2010; in the data active means inhibition above about 45%, passing the limit was not always enough
Target sequence (P61088 whole entry, looked up): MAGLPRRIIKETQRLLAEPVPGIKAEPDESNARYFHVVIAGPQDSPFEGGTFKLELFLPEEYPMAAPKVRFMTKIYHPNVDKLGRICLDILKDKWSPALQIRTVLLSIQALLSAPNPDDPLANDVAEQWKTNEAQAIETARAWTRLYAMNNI
MEKK2wt confirm – modulators of MEK5 binding to wildtype MEKK2, confirmation, biochemical, single concentration, multiplex bead flow cytometry. 2.4% of 5,900 active. Alexa488-MEK5 binding to MEKK2 WT; actives lie on both sides. binding response (% of control), % at 10 µM. shares compounds with MEKK3 PB1 HTS; in the data active means binding response below about 16% or above about 210%; inactive means in between
MEKK2mut-MEK5 – mutant MEKK2 PB1-MEK5 binding signal retest – biochemical, single concentration, multiplex bead flow cytometry, confirmation; shares compounds with MEKK3 PB1 HTS; Alexa488-MEK5 binding to MEKK2 mutant; percent response, % at 10 µM; 2% of 5,900 active; AID 1893, 2009; in the data active means percent response mostly above about 71%, no sharp cut-off; inactive means mostly below about 38%;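 further: higher means compound restores mutant binding toward wildtype level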
MEKK3 confirm – MEKK3 wild-type PB1 binding to MEK5, inhibitors, confirmation, biochemical, bead multiplex flow cytometry, single concentration, wildtype; binding response (% of control), % at 10 µM; Alexa488-MEK5 binding to MEKK3; hits give low values; 1.8% of 5,900 active; shares compounds with MEKK3 PB1 HTS;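 active means binding response below 72% of control, or above a set upper limit, though filed actives all read lower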;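 further: 100% = DMSO only wells and 0% = binding blocked by excess unlabeled MEK5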
The depositor's hits bear a star; [ ] = dose if it differs, or a comment. In the library only some 3% were active in any assay of this set; here they are far more common.

For CCc1ccc(CNCc2ccc(OCC(O)CN(C)Cc3ccccc3)cc2)nc1 (centres undefined) the results were Apaf-1 inh -14, UCH37 DUB inh 1, MEKK2 mut-MEK5 59*, MEKK3 PB1 HTS 105, MEKK2wt PB1 HTS 170*, UBC13 inh 15, MEKK2wt confirm 148, MEKK2mut-MEK5 28 and MEKK3 confirm 109.
For COc1ccc(-n2c(NC(=O)c3ccc(Br)o3)c(C#N)c3nc4ccccc4nc32)cc1 the results were UCH37 DUB inh -90.
Screening O=c1[nH]cnc2c([N+](=O)[O-])cccc12 returned Apaf-1 inh 1, UCH37 DUB inh 3, MEKK2 mut-MEK5 -1, MEKK3 PB1 HTS 97, MEKK2wt PB1 HTS 96 and UBC13 inh 12.
For O=C(O)c1ccccc1C(=O)Nc1ccccn1 the results were Apaf-1 inh -7, UCH37 DUB inh 3, MEKK2 mut-MEK5 -6, MEKK3 PB1 HTS 85, MEKK2wt PB1 HTS 89 and UBC13 inh 11.
`COc1cccc(SCC2(O)CCN(C(=O)c3ccc(Cl)cc3)CC2)c1` gave Apaf-1 inh 18, UCH37 DUB inh 2, MEKK2 mut-MEK5 4, MEKK3 PB1 HTS 100, MEKK2wt PB1 HTS 103 and UBC13 inh -2.
CCCCNC(=S)N/N=C1\C(=O)c2cccc3cccc1c23 was read as Apaf-1 inh 5, UCH37 DUB inh 4, MEKK2 mut-MEK5 -5, MEKK3 PB1 HTS 71*[inhibitor], MEKK2wt PB1 HTS 74, UBC13 inh -4, MEKK2wt confirm 97, MEKK2mut-MEK5 -3 and MEKK3 confirm 97.
For CCN(CC(=O)Nc1ccc(C(C)=O)cc1)CC(=O)Nc1ccc2c(c1)OCCO2 the results were Apaf-1 inh -1, UCH37 DUB inh 1 and UBC13 inh -2.
For Cc1cccc(NC(=S)NCCCN2CCOCC2)c1 the results were Apaf-1 inh -1, UCH37 DUB inh 4, MEKK2 mut-MEK5 1, MEKK3 PB1 HTS 138*, MEKK2wt PB1 HTS 112, UBC13 inh 4, MEKK2wt confirm 101, MEKK2mut-MEK5 3 and MEKK3 confirm 104.
Screening Clc1ccc(OCCOCCOc2cccc3cccnc23)c(Br)c1 returned Apaf-1 inh 31, UCH37 DUB inh 2, MEKK2 mut-MEK5 1, MEKK3 PB1 HTS 137*, MEKK2wt PB1 HTS 109, UBC13 inh -1, MEKK2wt confirm 111, MEKK2mut-MEK5 16 and MEKK3 confirm 114.

Source: PubChem (several laboratories)
